Where two headings read alike, the source gives them in different places.
Experiments:
[1] = system: J-Lat 10.6 cells; format: cell-based; details: for duration of reinforced latency following withdrawal in vitro: J-Lat 10.6, after 21 days' treatment
[2] = system: J-Lat 10.6 cells; test: LRA-induced provirus expression; format: cell-based
[3] = system: class I and II HDAC; test: Cellular HDAC activity assay; format: cell-based; details: for IC50: read-out: HDAC Inhibition IC50, Jurkat cells, 90 min, HDAC-Glo I/II
[4] = system: Jurkat cells; test: Jurkat cell viability, 24 h; format: cell-based
[5] = Viability of uninfected PBMCs; format: cell-based, human; details: human, CC50, uninfected PBMCs, Viacount dye
[6] = system: PBMCs; test: Viability of uninfected PBMCs; format: cell-based, human; details: 6 days, Viacount dye
[7] = system: J-Lat 9.2 cells; test: LRA-induced provirus expression; format: cell-based
[8] = system: OM-10.1 cells; test: TNFα-induced provirus expression; format: cell-based; details: 24 h, read-out: TNFα EC50, inhibition of provirus expression
In short: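 OM-10.1 cells seeded at 200,000 cells/well and co-treated with 1 ng/mL TNFα plus test compound or 0.1% DMSO for 24 h. Cells were fixed, permeabilized, stained for intracellular p24Gag (KC57-RD1) and scored on live-gated cells by flow cytometry. EC50s were derived after normalizing to TNFα-only controls.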

[9] = system: HIV RNA in CD4+ T cell culture supernatants; test: Spontaneous viral RNA production in primary CD4+ T cells from donors with HIV; format: cell-based, human
[10] = system: primary CD4+ T cells; test: Live cell counting of primary CD4+ T cell cultures; format: cell-based, human; details: 30 nM
In short: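 CD4+ T cells came from five HIV-infected donors on suppressive ART (<50 copies/mL for ≥3 years), isolated from PBMCs by negative selection. 10⁶ cells per 1 mL R20+ (20% FBS) received 0.1% DMSO or 30 nM test compound for 24 h. Alternatively: 72 h treatment, wash, re-treatment in R20+ plus IL-2 for 72–96 h, wash, then 24 h compound-free. Cells were counted visually by trypan blue.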

[11] = system: Tat-dependent transactivation; test: Tat-transactivated mCherry expression in JurTat cells; format: cell-based; details: up to 30 μM, JurTat
In short: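 JurTat cells (Tat-Dendra plus HIV LTR-mCherry) were induced with 500 ng/mL doxycycline and seeded at 200,000 cells/well with test compound or 0.1% DMSO. After 24 h, Tat-Dendra and mCherry were measured by flow cytometry. Values are percent positive cells and mCherry:Dendra fluorescence ratio, expressed relative to 0.1% DMSO-treated cells.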

[12] = system: Tat-dependent transactivation; test: HIV Tat-induced GFP expression in CEM-GXR cells; format: cell-based, HIV-1
[13] = biological target: CDK9/cyclin T1 (Homo sapiens, UniProt P50750); test: CDK9 kinase activity assay; format: biochemical
[14] = system: HIV-1NL4.3; test: HIV replication assay in PBMCs; format: cell-based; details: day 6
[15] = J-Lat 10.6, 24 h, read-out: HMBA EC50, inhibition of provirus expression
[16] = J-Lat 10.6, 24 h, read-out: JQ1 EC50, inhibition of provirus expression
[17] = J-Lat 10.6, 24 h, read-out: TNFα EC50, inhibition of provirus expression
[18] = J-Lat 9.2, 24 h, read-out: Panobinostat EC50, inhibition of provirus expression
[19] = J-Lat 9.2, 24 h, read-out: Prostratin EC50, inhibition of provirus expression
[20] = J-Lat 9.2, 24 h, read-out: TNFα EC50, inhibition of provirus expression
[21] = 30 nM for 6 – 7 days, washed, 24 hours without compound

CDK9/cyclin T1, sequence (P50750 whole entry): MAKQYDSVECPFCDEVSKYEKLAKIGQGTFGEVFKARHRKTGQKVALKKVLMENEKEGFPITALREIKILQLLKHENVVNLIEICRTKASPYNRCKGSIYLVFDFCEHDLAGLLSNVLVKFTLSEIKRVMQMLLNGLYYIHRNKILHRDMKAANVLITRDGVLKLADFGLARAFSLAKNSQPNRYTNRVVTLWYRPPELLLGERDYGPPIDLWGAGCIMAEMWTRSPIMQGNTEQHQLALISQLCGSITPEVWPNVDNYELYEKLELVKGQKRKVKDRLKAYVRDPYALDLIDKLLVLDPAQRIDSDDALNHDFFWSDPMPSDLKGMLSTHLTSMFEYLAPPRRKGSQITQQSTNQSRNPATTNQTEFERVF
CDK9/cyclin T1, sequence (O60563 whole entry partner): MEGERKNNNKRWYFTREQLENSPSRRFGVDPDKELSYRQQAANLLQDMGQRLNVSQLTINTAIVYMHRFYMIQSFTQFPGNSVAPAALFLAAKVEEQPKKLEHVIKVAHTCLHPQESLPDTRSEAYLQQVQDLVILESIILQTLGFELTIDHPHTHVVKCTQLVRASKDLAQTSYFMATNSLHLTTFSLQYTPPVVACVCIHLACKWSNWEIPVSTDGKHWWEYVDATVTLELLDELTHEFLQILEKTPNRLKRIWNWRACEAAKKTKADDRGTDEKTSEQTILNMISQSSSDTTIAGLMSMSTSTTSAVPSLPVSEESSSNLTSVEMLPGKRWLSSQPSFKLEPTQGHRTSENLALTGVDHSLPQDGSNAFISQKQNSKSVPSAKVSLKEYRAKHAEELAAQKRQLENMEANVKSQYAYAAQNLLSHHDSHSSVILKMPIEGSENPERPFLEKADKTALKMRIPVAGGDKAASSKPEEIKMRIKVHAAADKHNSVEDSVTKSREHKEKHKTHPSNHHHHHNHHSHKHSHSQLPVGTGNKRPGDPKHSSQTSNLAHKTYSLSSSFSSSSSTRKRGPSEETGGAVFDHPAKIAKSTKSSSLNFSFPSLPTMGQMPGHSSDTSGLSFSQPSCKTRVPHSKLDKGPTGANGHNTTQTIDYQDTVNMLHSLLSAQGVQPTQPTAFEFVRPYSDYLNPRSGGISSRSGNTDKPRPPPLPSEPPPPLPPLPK

**Q.** For `COc1cc(F)ccc1-c1ncnc(Nc2cccc(C[S@](C)(=N)=O)c2)n1` [Atuveciclib, atuveciclib, reference compound], which “GFP expression 11 days following wash-out” value ([1]; 10 μM for 21 days, J-Lat 10.6) is on record?
**A.** returned to those of untreated controls

**Q.** What about the “GFP expression 24 hours after washing, % of vehicle-treated control cells” value ([1]; 10 μM for 21 days, washed, 24 h drug-free, J-Lat 10.6) of the same compound?
**A.** 53.0 ± 0.8%

**Q.** What about the “GFP expression before wash-out, % of untreated cells” value ([1]; 10 μM, 21 days, J-Lat 10.6) of the same compound?
**A.** 3.4 ± 0.7%

**Q.** What about the “spontaneous GFP production abolished” value ([1]; 10 μM, after 9 days, J-Lat 10.6) of the same compound?
**A.** > 95%

**Q.** And the “duration of reinforced latency following withdrawal in vitro” value [1]?
**A.** 9 days

**Q.** What about the EC50 [2, 15] of the same compound?
**A.** 1800 ± 100 nM

**Q.** And the EC50 [2, 16]?
**A.** 2400 ± 200 nM

**Q.** What about the EC50 [2, 17] of the same compound?
**A.** 4300 ± 200 nM

**Q.** What about the HDAC activity inhibited ([3]; 10 μM, Jurkat) of the same compound?
**A.** 11.3 ± 12.9%

**Q.** What about the HDAC activity inhibited ([3]; 90 μM, Jurkat) of the same compound?
**A.** 29.7 ± 14.3%

**Q.** What about the IC50 [3] of the same compound?
**A.** > 90000 nM

**Q.** And the “viability reduced vs 0.1% DMSO” value ([4]; 30 μM)?
**A.** 61.3 ± 2.6%

**Q.** What about the CC50 at 6 days [5] of the same compound?
**A.** 24700 ± 4900 nM

**Q.** And the CC50 [6]?
**A.** 24400 ± 1500 nM

**Q.** And the EC50 [7, 18]?
**A.** 3600 ± 800 nM

**Q.** What about the EC50 [7, 19] of the same compound?
**A.** 1800 ± 100 nM

**Q.** What about the EC50 [7, 20] of the same compound?
**A.** 1700 ± 200 nM

**Q.** And the EC50 [8]?
**A.** 1800 ± 90 nM

**Q.** With `CN1CC[C@H](c2c(O)cc(O)c3c(=O)cc(-c4ccccc4Cl)oc23)[C@H](O)C1` [Flavopiridol, flavopiridol] as the compound, how does the “GFP expression 14 days following washout, % of control levels” value ([1]; 10 nM for 21 days, J-Lat 10.6) read?
**A.** 59.7 ± 15.2%

**Q.** And the “GFP expression 24 hours after washing, % of control GFP levels” value ([1]; 10 nM for 21 days, washed, 24 h drug-free, J-Lat 10.6)?
**A.** 32.4 ± 3.6%

**Q.** And the “GFP expression before wash-out, % of untreated cells” value ([1]; 10 nM, 21 days, J-Lat 10.6)?
**A.** 26.2 ± 9.6%

**Q.** And the “reduction of spontaneous GFP expression vs 0.1% DMSO” value ([1]; 10 nM, 21 days, J-Lat 10.6)?
**A.** 73.8 ± 9.6%

**Q.** And the “duration of reinforced latency following withdrawal in vitro” value [1]?
**A.** ≥ 14 days

**Q.** And the “average reduction in total viral RNA across all cultures” value [9, 21]?
**A.** 96.8%

**Q.** What about the “cultures with reduced viral RNA production” value [9, 21] of the same compound?
**A.** 4 of 5

**Q.** And the “cultures with no viral RNA detected” value ([9]; 30 nM for 6 – 7 days, washed, 24 hours, limit of detection 200 copies/mL)?
**A.** two

**Q.** And the “average increase in viral RNA vs 0.1% DMSO” value ([9]; 30 nM, 24 hours)?
**A.** 7.1 fold

**Q.** What about the “HIV RNA in culture supernatant” value ([9]; 30 nM, 24 hours, CD4+ T cells from five donors with HIV) of the same compound?
**A.** 1.7*10^9 ± 3.1*10^9 viral copies/mL

**Q.** And the EC50 [2, 15]?
**A.** 99 ± 2 nM

**Q.** And the EC50 [2, 16]?
**A.** 14 ± 2 nM

**Q.** What about the EC50 [2, 17] of the same compound?
**A.** 19 ± 1 nM

**Q.** And the IC50 [3]?
**A.** > 1000 nM

**Q.** What about the “HDAC inhibition” value ([3]; up to 1 μM, Jurkat) of the same compound?
**A.** no HDAC inhibition was observed

**Q.** What about the “viability reduced vs 0.1% DMSO” value ([4]; 0.3 μM) of the same compound?
**A.** 38.8 ± 25%

**Q.** And the CC50 at 6 days [5]?
**A.** 250 ± 60 nM

**Q.** And the CC50 [6]?
**A.** 220 ± 40 nM

**Q.** What about the EC50 [7, 18] of the same compound?
**A.** 28 ± 3 nM

**Q.** And the EC50 [7, 19]?
**A.** 9 ± 1 nM

**Q.** And the EC50 [7, 20]?
**A.** 8 ± 0.4 nM

**Q.** What about the EC50 [8] of the same compound?
**A.** 13 ± 0.8 nM

**Q.** What about the live cell count ([10]; 24 hours) of the same compound?
**A.** 1.2*10^6 ± 5.6*10^5 cells/mL

**Q.** And the live cell count ([10]; after 6 – 7 days)?
**A.** 1.3*10^6 ± 3.9*10^5 cells/mL

**Q.** With `O=c1cc(-c2ccc(O)c(O)c2)oc2cc(O[C@@H]3O[C@H](CO)[C@@H](O)[C@H](O)[C@H]3O)cc(O)c12` [L7G, luteolin-7-glucoside] as the compound, how does the “spontaneous latency reversal” value ([1]; 10 μM, 21 days, J-Lat 10.6) read?
**A.** highly variable, but not inhibited

**Q.** What about the “effect on ratio of mCherry:Dendra fluorescence” value [11] of the same compound?
**A.** neither naringenin nor L7G substantially affected the ratio

**Q.** What about the EC50 ([12]; read-out: Tat-dependent transactivation EC50, pCMV-Tat-transfected CEM-GXR cells, GFP, 24 h) of the same compound?
**A.** > 30000 nM

**Q.** What about the “inhibition of Tat-induced GFP expression” value ([12]; up to 30 μM, CEM-GXR) of the same compound?
**A.** unable to inhibit GFP expression

**Q.** And the “CDK9 IC50 fold higher than aglycone analogue luteolin” value [13]?
**A.** 96 fold

**Q.** And the IC50 ([13]; read-out: CDK9 inhibition IC50, purified CDK9/cyclin T1, 10 μM ATP, ADP-Glo)?
**A.** 6900 ± 3900 nM

**Q.** And the EC50 ([2]; read-out: HMBA EC50, inhibition of provirus expression, J-Lat 10.6, 10 mM HMBA, 24 h, GFP)?
**A.** 10100 ± 3500 nM

**Q.** And the EC50 ([2]; read-out: JQ1 EC50, inhibition of provirus expression, J-Lat 10.6, 10 μM JQ1, 24 h, GFP)?
**A.** 16400 ± 3300 nM

**Q.** And the EC50 ([2]; read-out: TNFα EC50, inhibition of provirus expression, J-Lat 10.6, 10 ng/mL TNFα, 24 h, GFP)?
**A.** 11900 ± 500 nM

**Q.** And the IC50 [3]?
**A.** > 90000 nM

**Q.** And the CC50 [6]?
**A.** 18300 ± 2500 nM

**Q.** And the EC50 ([7]; read-out: Panobinostat EC50, inhibition of provirus expression, J-Lat 9.2, 0.1 μM panobinostat, 24 h, GFP)?
**A.** 4300 ± 400 nM

**Q.** And the EC50 ([7]; read-out: Prostratin EC50, inhibition of provirus expression, J-Lat 9.2, 10 μM prostratin, 24 h, GFP)?
**A.** 17300 ± 2200 nM

**Q.** And the EC50 ([7]; read-out: TNFα EC50, inhibition of provirus expression, J-Lat 9.2, 10 ng/mL TNFα, 24 h, GFP)?
**A.** 4500 ± 600 nM

**Q.** What about the HIV replication suppressed ([14]; 1 μM) of the same compound?
**A.** 26.3 ± 24.8%

**Q.** What about the HIV replication suppressed ([14]; 10 μM) of the same compound?
**A.** 77.3 ± 32.7%

**Q.** And the EC50 ([8]; OM-10.1, 1 ng/mL TNFα, p24Gag)?
**A.** 10300 ± 1200 nM
